Activity calls are given as the source filed them. No cut-off for these calls is given here.
Tests used:
Influenza A virus [1] = experiment: Antiviral activity against Influenza A virus (A/Puerto Rico/8/34(H1N1)) infected in Balb/c mouse assessed as respiratory epithelium desquamation at 5 mg/kg qd administered intranasally for 7 days starting from 1 day post infection by hematoxylin and eosin staining based microscopic analysis; assay type: functional, organism-based; details: A/Puerto Rico/8/1934(H1N1)
Influenza A virus [2] = experiment: Antiviral activity against Influenza A virus (A/Puerto Rico/8/34(H1N1)) infected in Balb/c mouse assessed as bronchial wall thickening in lungs at 20 mg/kg qd administered intranasally as single dose at 2 hrs post infection measured after 7 days post infection by hematoxylin and eosin staining based microscopic analysis; assay type: functional, organism-based; details: A/Puerto Rico/8/1934(H1N1)
Influenza A virus [3] = experiment: Antiviral activity against Influenza A virus (A/Puerto Rico/8/34(H1N1)) infected in Balb/c mouse assessed as bronchial wall thickening in lungs at 5 mg/kg qd administered intranasally for 7 days starting from 1 day post infection by hematoxylin and eosin staining based microscopic analysis; assay type: functional, organism-based; details: A/Puerto Rico/8/1934(H1N1)
Influenza A virus [4] = experiment: Antiviral activity against Influenza A virus (A/Puerto Rico/8/34(H1N1)) infected in Balb/c mouse assessed as immune cell infiltration in lungs at 5 mg/kg qd administered intranasally for 7 days starting from 1 day post infection by hematoxylin and eosin staining based microscopic analysis; assay type: functional, organism-based; details: A/Puerto Rico/8/1934(H1N1)
Influenza A virus [5] = experiment: Antiviral activity against Influenza A virus (A/Puerto Rico/8/34(H1N1)) assessed as decrease in lung lesions at 20 mg/kg qd administered intranasally as single dose at 2 hrs post infection measured after 7 days post infection by hematoxylin and eosin staining based microscopic analysis; assay type: functional, organism-based; details: A/Puerto Rico/8/1934(H1N1)
Influenza A virus [6] = experiment: Antiviral activity against Influenza A virus (A/Puerto Rico/8/34(H1N1)) infected in Balb/c mouse assessed as respiratory epithelium desquamation at 20 mg/kg qd administered intranasally as single dose at 2 hrs post infection measured after 7 days post infection by hematoxylin and eosin staining based microscopic analysis; assay type: functional, organism-based; details: A/Puerto Rico/8/1934(H1N1)
Influenza A virus [7] = experiment: Antiviral activity against Influenza A virus (A/Anhui/1/2013(H7N9)) expressing A/Puerto Rico/8/34(H1N1) genes infected in MDCK cells assessed as reduction in viral replication after 72 hrs by hemagglutination test; assay type: functional, organism-based
Influenza A virus [8] = experiment: Antiviral activity against Influenza A virus (A/Puerto Rico/8/34(H1N1)) infected in Balb/c mouse assessed as protection against lethal virus challenge by measuring body weight at 20 mg/kg administered intranasally as single dose at 2 hrs post infection measured up to 9 days post treatment; assay type: functional, organism-based; details: A/Puerto Rico/8/1934(H1N1)
Method in brief: (§1)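 BALB/c mice (6 per group) inoculated intranasally under anaesthesia with 10^5 pfu in 40 μL PBS. Inhibitor given intranasally in 40 μL PBS, either daily for 7 days from day 1 or once at 2 h pi; PBS-treated infected and uninfected controls. Weight and survival followed for 14 days; death counted at 25% weight loss or moribund. Mantel–Cox test.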

[9] = Inhibition of recombinant Influenza A virus (A/Anhui/1/2013(H7N9)) Neuraminidase N9 expressed in baculovirus infected insect cells using 4-MU-NANA as substrate preincubated for 30 mins followed by substrate addition by microplate reader analysis
Method in brief: (§2)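 Purified recombinant NA, with activity pre-set to roughly 10–50 nM in PBS, preincubated with serial 5-fold inhibitor dilutions in PBS (top 1 mM) at 37 °C for 30 min. MUNANA solution (167 μM, PBS) then added. Fluorescence read at ex 355/em 460 nm.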

Influenza A virus [10] = experiment: Antiviral activity against Influenza A virus (A/Puerto Rico/8/34(H1N1)) infected in Balb/c mouse assessed as protection against lethal virus challenge by measuring mouse survival at 20 mg/kg administered intranasally as single dose at 2 hrs post infection measured up to 9 days post treatment; assay type: functional, organism-based; details: A/Puerto Rico/8/1934(H1N1); method in brief: as §1
[11] = Binding affinity to recombinant Influenza A virus (A/Moscow/10/99(H3N2)) Neuraminidase N2 expressed in baculovirus infected insect cells measured up to 400 sec by surface plasmon resonance analysis; set-up: species or system Influenza A virus (A/Moscow/10/1999(H3N2))
Method in brief: (§3)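 NA covalently immobilised on CM5 chip by amine coupling. Analyte passed over at several concentrations in running buffer. BSA served as negative control protein. Constants from a steady-state affinity model; triplicate experiments.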

Influenza A virus [12] = experiment: Antiviral activity against Influenza A virus (A/Puerto Rico/8/34(H1N1)) infected in Balb/c mouse assessed as protection against lethal virus challenge by measuring body weight at 5 to 10 mg/kg qd administered intranasally for 7 days starting from 1 day post infection measured for 14 days; assay type: functional, organism-based; details: A/Puerto Rico/8/1934(H1N1); method in brief: as §1
Influenza A virus H3N2 [13] = experiment: Antiviral activity against Influenza A virus (A/Moscow/10/99(H3N2)) expressing A/Puerto Rico/8/34(H1N1) genes infected in MDCK cells assessed as reduction in viral replication after 72 hrs by hemagglutination test; assay type: functional, organism-based, A/Moscow/10/1999(H3N2)
Influenza A virus [14] = experiment: Antiviral activity against Influenza A virus (A/Puerto Rico/8/34(H1N1)) infected in Balb/c mouse assessed as protection against lethal virus challenge by measuring mouse survival at 5 to 10 mg/kg qd administered intranasally for 7 days starting from 1 day post infection measured for 14 days; assay type: functional, organism-based; details: A/Puerto Rico/8/1934(H1N1); method in brief: as §1
Influenza A virus [15] = experiment: Antiviral activity against Influenza A virus (A/Puerto Rico/8/34(H1N1)) infected in Balb/c mouse assessed as immune cell infiltration in lungs at 20 mg/kg qd administered intranasally as single dose at 2 hrs post infection measured after 7 days post infection by hematoxylin and eosin staining based microscopic analysis; assay type: functional, organism-based; details: A/Puerto Rico/8/1934(H1N1)
[16] = Inhibition of recombinant Influenza A virus (A/Moscow/10/99(H3N2)) Neuraminidase N2 expressed in baculovirus infected insect cells using 4-MU-NANA as substrate preincubated for 30 mins followed by substrate addition by microplate reader analysis; set-up: species or system Influenza A virus (A/Moscow/10/1999(H3N2)); method in brief: as §2
Influenza A virus [17] = experiment: Antiviral activity against Influenza A virus (A/Puerto Rico/8/34(H1N1)) assessed as decrease in lung lesions at 10 mg/kg qd administered intranasally for 7 days starting from 1 day post infection by hematoxylin and eosin staining based microscopic analysis; assay type: functional, organism-based; details: A/Puerto Rico/8/1934(H1N1)
[18] = Aqueous solubility of compound; assay type: physicochemical; details: buffer
MDCK = experiment: Cytotoxicity against MDCK cells assessed as reduction in cell viability after 72 hrs by MTT assay; assay type: cell-based, Canis lupus familiaris; details: dog
Influenza A virus [19] = experiment: Antiviral activity against Influenza A virus (A/Puerto Rico/8/34(H1N1)) infected in Balb/c mouse assessed as protection against lethal virus challenge by measuring mouse survival at 20 mg/kg administered intranasally as single dose at 2 hrs post infection measured up to 14 days post treatment relative to control; assay type: functional, A/Puerto Rico/8/1934(H1N1); method in brief: as §1
Influenza A virus H3N2 [20] = experiment: Induction of viral aggregation in Influenza A virus (A/Moscow/10/99(H3N2)) at 1 mM after 3 hrs by transmission electron microscopic analysis; assay type: functional, organism-based; details: A/Moscow/10/1999(H3N2)
Method in brief: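 Virus (10^7 pfu in 150 μL DMEM) incubated at 37 °C for 3 h with 10 μL of 1 mM inhibitor stock in PBS, or without; then processed for transmission electron microscopy.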

[21] = Half life in Sprague-Dawley rat at 6 umol/kg, iv by HPLC analysis; assay type: ADME, organism-based; details: in vivo
Method in brief: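 Rats (n = 5) received a single tail-vein injection in physiological saline. Plasma levels measured by HPLC, using a reversed-phase C18 gradient with ammonium-containing aqueous/acetonitrile eluents over 5 min at 0.6 mL/min.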

Influenza A virus [22] = experiment: Antiviral activity against Influenza A virus (A/Puerto Rico/8/34(H1N1)) infected in MDCK cells assessed as plaque reduction after 72 hrs by toluidine blue staining based method; assay type: functional, A/Puerto Rico/8/1934(H1N1)
Influenza A virus [23] = experiment: Antiviral activity against Influenza A virus (A/Puerto Rico/8/34(H1N1)) infected in Balb/c mouse assessed as protection against lethal virus challenge by measuring body weight at 20 mg/kg administered intranasally as single dose at 2 hrs post infection measured up to 14 days post treatment relative to control; assay type: functional, A/Puerto Rico/8/1934(H1N1); method in brief: as §1
[24] = target: Neuraminidase (Influenza A virus (A/Memphis/1/1971(H3N2))) (UniProt P03471); experiment: Binding affinity to recombinant Influenza A virus (A/Moscow/10/99(H3N2)) Neuraminidase N2 expressed in baculovirus infected insect cells at 100 to 1000 nM measured up to 160 sec by surface plasmon resonance analysis; method in brief: as §3
Neuraminidase (Influenza A virus (A/Memphis/1/1971(H3N2))), sequence (P03471 whole entry): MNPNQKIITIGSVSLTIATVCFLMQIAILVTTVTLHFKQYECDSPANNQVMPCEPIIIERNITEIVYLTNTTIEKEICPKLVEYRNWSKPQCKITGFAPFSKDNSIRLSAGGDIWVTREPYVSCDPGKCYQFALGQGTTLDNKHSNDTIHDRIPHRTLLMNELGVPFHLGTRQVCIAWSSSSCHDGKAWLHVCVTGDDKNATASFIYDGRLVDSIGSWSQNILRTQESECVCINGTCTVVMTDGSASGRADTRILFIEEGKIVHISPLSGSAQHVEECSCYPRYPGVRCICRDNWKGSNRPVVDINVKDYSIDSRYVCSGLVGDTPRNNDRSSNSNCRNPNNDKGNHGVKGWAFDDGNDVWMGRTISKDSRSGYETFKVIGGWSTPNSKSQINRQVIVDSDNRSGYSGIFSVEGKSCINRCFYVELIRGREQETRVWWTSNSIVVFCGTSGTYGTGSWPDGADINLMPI

[25] = Influenza A virus, A/Moscow/10/1999(H3N2), MDCK, 72 h, read-out: EC50

CC(=O)N[C@H]1[C@H]([C@H](O)[C@H](O)CO)OC(C(=O)O)=C[C@@H]1NC(=N)N [ZANAMIVIR]
Activity (Influenza A virus [1]): inactive
Activity (Influenza A virus [2]): inactive
Activity (Influenza A virus [3]): inactive
Activity (Influenza A virus [4]): inactive
Activity (Influenza A virus [5]): inactive
Activity (Influenza A virus [6]): inactive
EC50 (Influenza A virus [7]): 6.1 nM
Activity (Influenza A virus [8]): inactive
IC50 [9]: 1.5 nM
Activity (Influenza A virus [10]): inactive
Kd [11]: 1.1 nM
Activity (Influenza A virus [12]): Active
EC50 (Influenza A virus H3N2 [13]; [25]): 17.7 nM
Activity (Influenza A virus [14]): Active
Activity (Influenza A virus [15]): inactive
IC50 [16]: 3 nM
Activity (Influenza A virus [17]): inactive

CC(=O)N[C@H]1[C@H]([C@H](OC(=O)NCCOCCOCCOCc2cn(CC(Cn3cc(COCCOCCOCCNC(=O)O[C@@H]([C@@H]4OC(C(=O)O)=C[C@H](NC(=N)N)[C@H]4NC(C)=O)[C@H](O)CO)nn3)(Cn3cc(COCCOCCOCCNC(=O)O[C@@H]([C@@H]4OC(C(=O)O)=C[C@H](NC(=N)N)[C@H]4NC(C)=O)[C@H](O)CO)nn3)Cn3cc(COCCOCCOCCNC(=O)O[C@@H]([C@@H]4OC(C(=O)O)=C[C@H](NC(=N)N)[C@H]4NC(C)=O)[C@H](O)CO)nn3)nn2)[C@H](O)CO)OC(C(=O)O)=C[C@@H]1NC(=N)N (stereo partly specified)
IC50 [9]: 2.5 nM
Kd [11]: 2.2 nM
solubility [18]: Soluble
IC50 [16]: 6.2 nM

CC(=O)N[C@H]1[C@H]([C@H](OC(=O)NCCOCCOCCOCCOCCOCCOCCOCCOCCOCCOCCOCCOCc2cn(CC(Cn3cc(COCCOCCOCCOCCOCCOCCOCCOCCOCCOCCOCCOCCNC(=O)O[C@@H]([C@@H]4OC(C(=O)O)=C[C@H](NC(=N)N)[C@H]4NC(C)=O)[C@H](O)CO)nn3)(Cn3cc(COCCOCCOCCOCCOCCOCCOCCOCCOCCOCCOCCOCCNC(=O)O[C@@H]([C@@H]4OC(C(=O)O)=C[C@H](NC(=N)N)[C@H]4NC(C)=O)[C@H](O)CO)nn3)Cn3cc(COCCOCCOCCOCCOCCOCCOCCOCCOCCOCCOCCOCCNC(=O)O[C@@H]([C@@H]4OC(C(=O)O)=C[C@H](NC(=N)N)[C@H]4NC(C)=O)[C@H](O)CO)nn3)nn2)[C@H](O)CO)OC(C(=O)O)=C[C@@H]1NC(=N)N (stereo partly specified)
Activity (MDCK): Non-Toxic
Activity (Influenza A virus [1]): Active
Activity (Influenza A virus [2]): Active
Activity (Influenza A virus [3]): Active
Activity (Influenza A virus [4]): Active
Activity (Influenza A virus [5]): Active
Activity (Influenza A virus [6]): Active
Activity (Influenza A virus [19]): 100%
EC50 (Influenza A virus [7]): 1.2 nM
Activity (Influenza A virus H3N2 [20]): inactive
IC50 [9]: 0.8 nM
half-life [21]: 72 min
solubility [18]: Soluble
Activity (Influenza A virus [22]): <4 nM
Activity (Influenza A virus [12]): Active
EC50 (Influenza A virus H3N2 [13]; [25]): 3.5 nM
Activity (Influenza A virus [14]): Active
Activity (Influenza A virus [23]): 100%
Activity (Influenza A virus [15]): Active
IC50 [16]: 2.8 nM
Activity (Influenza A virus [17]): Active

COCCOCCOCCOCCOCCOCCOCCOCCOCCOCc1cn(CC(Cn2cc(COCCOCCOCCOCCOCCOCCOCCOCCOCCOC)nn2)(Cn2cc(COCCOCCOCCOCCOCCOCCOCCOCCOCCOC)nn2)Cn2cc(COCCOCCOCCOCCOCCOCCOCCOCCOCCOC)nn2)nn1
Activity (MDCK): Non-Toxic
EC50 (Influenza A virus H3N2 [13]): Not Active
Activity [24]: inactive

CC(=O)N[C@H]1[C@H]([C@H](O)[C@H](O)CO)OC(C(=O)O)=C[C@@H]1N=C(N)N [ZANAMIVIR]
Activity (MDCK): Non-Toxic
half-life [21]: 32 min

CCC(CC)O[C@@H]1C=C(C(=O)O)C[C@H](N)[C@H]1NC(C)=O [OSELTAMIVIR CARBOXYLATE]
Activity (MDCK): Non-Toxic
EC50 (Influenza A virus [7]): 12.3 nM
IC50 [9]: 0.8 nM
EC50 (Influenza A virus H3N2 [13]; [25]): 7.1 nM
IC50 [16]: 0.4 nM

CC(=O)N[C@@H]1[C@H]([C@@H](OC(=O)NCCOCCOCCOCCOCCOCCOCc2cn(CC(Cn3cc(COCCOCCOCCOCCOCCOCCNC(=O)O[C@@H]([C@@H]4OC(C(=O)O)=C[C@H](NC(=N)N)[C@H]4NC(C)=O)[C@H](O)CO)nn3)(Cn3cc(COCCOCCOCCOCCOCCOCCNC(=O)O[C@@H]([C@@H]4OC(C(=O)O)=C[C@H](NC(=N)N)[C@H]4NC(C)=O)[C@H](O)CO)nn3)Cn3cc(COCCOCCOCCOCCOCCOCCNC(=O)O[C@@H]([C@@H]4OC(C(=O)O)=C[C@H](NC(=N)N)[C@H]4NC(C)=O)[C@H](O)CO)nn3)nn2)[C@H](O)CO)OC(C(=O)O)=C[C@@H]1NC(=N)N (stereo partly specified)
IC50 [9]: 1 nM
Kd [11]: 1.5 nM
solubility [18]: Soluble
IC50 [16]: 3.8 nM

From ChEMBL document CHEMBL4425127 (J Med Chem, 2016)
